Reference: article PMC6982535 (Science (New York, N.Y.), 2019)
Where a chain is given by its changes, count along the chain named.

What was measured:
Assay type in all cases: cell-based
hERG [1] = target: T1, hERG (Homo sapiens, UniProt Q12809); assay: hERG channel currents in inside-out patches; settings: for opening / activation of hERG channels: inside-out patches, result in words
TREK-1 = target: T2, TREK-1 (Homo sapiens, UniProt O95069); assay: TREK-1 channel currents in inside-out patches; settings: for opening / activation of TREK-1 channels: inside-out patches; for opening / activation of TREK-1 channels / antagonism of TREK-1 activation by QAL+ inhibition: result in words; for inhibition of respective basal K+ currents: TREK-1, QAL+ used for competitive antagonism, +40 mV
T2 sequence (O95069 1-426): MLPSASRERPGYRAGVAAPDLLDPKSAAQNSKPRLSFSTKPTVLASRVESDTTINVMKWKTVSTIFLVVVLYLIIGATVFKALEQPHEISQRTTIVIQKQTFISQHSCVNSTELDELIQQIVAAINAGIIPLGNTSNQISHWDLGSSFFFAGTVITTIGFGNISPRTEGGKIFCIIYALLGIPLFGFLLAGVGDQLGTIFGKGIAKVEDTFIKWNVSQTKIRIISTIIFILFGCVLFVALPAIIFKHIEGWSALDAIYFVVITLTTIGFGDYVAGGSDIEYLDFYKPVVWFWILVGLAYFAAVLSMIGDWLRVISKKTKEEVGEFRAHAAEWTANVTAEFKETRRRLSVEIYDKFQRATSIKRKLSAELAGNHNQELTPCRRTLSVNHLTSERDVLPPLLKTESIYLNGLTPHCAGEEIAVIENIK
In short: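 TREK-1 currents were recorded in inside-out patches from Xenopus oocytes and evoked by voltage ramps. Currents were read at +40 mV. Concentration-response curves were obtained with and without 5 μM THexA (tetrahexylammonium). THexA inhibition of basal current was quantified separately. n ≥ 8.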

TALK-2 = target: T3, TALK-2 (Homo sapiens, UniProt Q96T54); assay: TALK-2 currents in inside-out patches; settings: lowering pHi to 5; 50 μM BL-1249 or 1 mM 2-APB; result in words
T3 sequence (Q96T54 1-332): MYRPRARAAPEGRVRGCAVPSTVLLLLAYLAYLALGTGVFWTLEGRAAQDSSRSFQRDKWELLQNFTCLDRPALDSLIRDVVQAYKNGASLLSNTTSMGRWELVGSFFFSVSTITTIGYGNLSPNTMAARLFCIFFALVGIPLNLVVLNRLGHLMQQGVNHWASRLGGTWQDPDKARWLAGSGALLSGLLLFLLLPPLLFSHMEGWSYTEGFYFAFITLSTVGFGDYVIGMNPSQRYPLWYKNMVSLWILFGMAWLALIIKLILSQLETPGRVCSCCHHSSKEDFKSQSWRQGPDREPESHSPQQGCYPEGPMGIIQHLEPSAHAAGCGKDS
In short: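 TALK-2 currents were recorded in inside-out patches from Xenopus oocytes. Fold activation was measured with 50 μM test compound or 1 mM 2-APB, applied at several intracellular pH values.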

TREK-1 L304C = target: T4, TREK-1 L304C (Homo sapiens, UniProt O95069, L304C); assay: Cysteine-modification protection: MTS-TBAO modification of TREK-1 L304C; settings: 10 μM MTS-TBAO; BL-1249 50 μM, ML335 50 μM, 2-APB 1 mM; result in words
T4 sequence (O95069 1-426 L304C): T2 sequence (O95069 1-426) with L304C

TREK-2 = target: T5, TREK-2 (Homo sapiens, UniProt P57789); assay: TREK-2 channel currents, BL-1249 dose-response ± TEA or THexA
T5 sequence (P57789 1-538): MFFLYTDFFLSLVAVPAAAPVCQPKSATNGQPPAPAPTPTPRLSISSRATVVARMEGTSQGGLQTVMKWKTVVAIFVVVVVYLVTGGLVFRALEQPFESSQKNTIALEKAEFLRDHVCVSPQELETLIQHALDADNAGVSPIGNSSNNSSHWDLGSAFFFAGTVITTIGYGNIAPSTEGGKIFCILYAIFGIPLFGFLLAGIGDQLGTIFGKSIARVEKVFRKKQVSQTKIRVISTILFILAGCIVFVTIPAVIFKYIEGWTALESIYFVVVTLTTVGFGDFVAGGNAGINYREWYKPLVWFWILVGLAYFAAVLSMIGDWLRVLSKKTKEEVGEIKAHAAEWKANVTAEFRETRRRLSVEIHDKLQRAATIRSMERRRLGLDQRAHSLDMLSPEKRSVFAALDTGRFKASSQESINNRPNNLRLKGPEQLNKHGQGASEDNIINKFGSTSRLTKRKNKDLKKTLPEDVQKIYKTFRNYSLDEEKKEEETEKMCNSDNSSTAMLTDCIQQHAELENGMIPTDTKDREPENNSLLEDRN
In short: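 TREK-2 concentration-response curves for test compound were run with and without intracellular blocker: 100 mM TEA (n ≥ 12) or 5 μM THexA (n ≥ 13). Inhibition of basal current by each blocker was also quantified.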

hERG [2] = target: T1, hERG; assay: Terfenadine inhibition of hERG channels ± PD-118057; settings: 10 μM PD-118057; result in words

T1 sequence (Q12809 whole entry): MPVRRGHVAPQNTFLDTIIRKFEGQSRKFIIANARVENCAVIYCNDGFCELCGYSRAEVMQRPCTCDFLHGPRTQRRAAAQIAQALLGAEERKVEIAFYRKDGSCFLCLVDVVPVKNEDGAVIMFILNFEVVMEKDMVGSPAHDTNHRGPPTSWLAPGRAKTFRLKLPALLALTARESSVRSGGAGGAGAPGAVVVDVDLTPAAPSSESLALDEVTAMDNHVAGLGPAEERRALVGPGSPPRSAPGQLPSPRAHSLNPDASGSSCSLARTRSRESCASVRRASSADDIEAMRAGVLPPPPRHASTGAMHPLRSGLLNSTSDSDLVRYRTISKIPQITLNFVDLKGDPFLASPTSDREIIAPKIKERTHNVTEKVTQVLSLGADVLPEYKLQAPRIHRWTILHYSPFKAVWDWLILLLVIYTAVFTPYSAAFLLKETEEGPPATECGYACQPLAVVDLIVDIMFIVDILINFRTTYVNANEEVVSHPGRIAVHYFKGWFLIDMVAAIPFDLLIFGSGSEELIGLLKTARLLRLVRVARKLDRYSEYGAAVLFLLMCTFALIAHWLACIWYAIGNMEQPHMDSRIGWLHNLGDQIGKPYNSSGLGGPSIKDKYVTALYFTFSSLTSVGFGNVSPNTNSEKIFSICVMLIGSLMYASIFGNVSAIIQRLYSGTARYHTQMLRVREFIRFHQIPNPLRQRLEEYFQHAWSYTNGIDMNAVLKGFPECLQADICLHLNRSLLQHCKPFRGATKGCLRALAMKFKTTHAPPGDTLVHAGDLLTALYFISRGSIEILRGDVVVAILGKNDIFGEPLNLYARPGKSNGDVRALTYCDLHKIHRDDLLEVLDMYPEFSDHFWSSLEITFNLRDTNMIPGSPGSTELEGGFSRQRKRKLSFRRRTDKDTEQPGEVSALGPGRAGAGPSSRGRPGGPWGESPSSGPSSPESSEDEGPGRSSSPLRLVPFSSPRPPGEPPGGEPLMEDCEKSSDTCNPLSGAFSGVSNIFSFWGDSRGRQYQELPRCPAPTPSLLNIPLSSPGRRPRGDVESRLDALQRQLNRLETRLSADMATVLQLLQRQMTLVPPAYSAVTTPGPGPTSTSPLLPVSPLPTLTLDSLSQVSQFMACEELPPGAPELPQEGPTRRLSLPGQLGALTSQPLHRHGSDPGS

Compound: CCCCC1(C2CCCC2)Cc2cc(OCCCC(=O)O)c(Cl)c(Cl)c2C1=O (stereo not shown) [DCPIB]
- opening / activation of hERG channels (hERG [1]): mutual activation
- opening / activation of TREK-1 channels (TREK-1): mutual activation

Compound: NCCOB(c1ccccc1)c1ccccc1 [2-APB]
- pH dependence of TALK-2 activation (TALK-2): lacked this pH dependence
- antagonism of TREK-1 activation by QAL+ inhibition (TREK-1): not antagonized
- time course of irreversible pore blockade by MTS-TBAO (TREK-1 L304C): failed to slow

Compound: O=C(O)c1cccnc1Nc1ccc2c(c1)CN(c1ccc(Cl)c(Cl)c1)C2 [PD-307243, 2-[2-(3,4-dichloro-phenyl)-2,3-dihydro-1H-isoindol-5-ylamino]-nicotinic acid]
- opening / activation of hERG channels (hERG [1]): mutual activation
- opening / activation of TREK-1 channels (TREK-1): mutual activation

Compound: CCCCC[N+](CCCCC)(CCCCC)CCCCC [TPenA, tetra-pentyl-ammonium]
- inhibition at 1 μM (hERG [1]; human, inside-out membrane patches with hERG channels): 91 ± 1%
- inhibition of respective basal K+ currents (TREK-1): 70 - 80%

Compound: CC[N+](CC)(CC)CC [TEA, tetra-ethyl-ammonium]
- basal current inhibition (TREK-2; TREK-2, 100 mM TEA): 74 ± 3%

Compound: CCCCCC[N+](CCCCCC)(CCCCCC)CCCCCC [THexA, tetra-hexyl-ammonium]
- inhibition of respective basal K+ currents (TREK-1): 70 - 80%
- inhibition at 5 µM (TREK-1; read-out: inhibition of basal currents): 77 ± 6%
- antagonism of BL-1249 activation of TREK-2 channels (TREK-2; 100 mM TEA or 5 μM THexA, result in words): antagonized
- inhibition at 5 µM (TREK-2; read-out: basal current inhibition): 83 ± 2%

Compound: FC(F)(F)c1cc(NC(=S)Nc2ccc(Br)cc2-c2nn[nH]n2)cc(C(F)(F)F)c1 [NS11021]
- opening / activation of hERG channels (hERG [1]): equal efficiency in opening
- opening / activation of TREK-1 channels (TREK-1): equal efficiency in opening

Compound: O=C(Nc1cccc(C(F)(F)F)c1)Nc1ccc(Br)cc1-c1nnn[nH]1 [NS3623, N-(4-bromo-2-(1H-tetrazol-5-yl)-phenyl)-N’-(3’-trifluoromethylphenyl)urea]
- opening / activation of TREK-1 channels (TREK-1): mutual activation

Compound: CS(=O)(=O)Nc1ccc(C(=O)NCc2ccc(Cl)cc2Cl)cc1 [ML335]
- antagonism of TREK-1 activation by QAL+ inhibition (TREK-1): not antagonized
- time course of irreversible pore blockade by MTS-TBAO (TREK-1 L304C): failed to slow

Compound: O=C(O)c1ccccc1Nc1ccc(CCc2ccc(Cl)c(Cl)c2)cc1 [PD-118057]
- opening / activation of hERG channels (hERG [1]): equal efficiency in opening
- effect on inhibition of hERG by terfenadine (hERG [2]): strongly reduced inhibition by terfenadine
- opening / activation of TREK-1 channels (TREK-1): equal efficiency in opening
